Screens from PubChem BioAssay.
HSF1 inh – HSF1 inhibitors in luciferase reporter cells, primary screen, cell-based, NIH3T3, luminescence | NIH3T3-HGL HSE-luciferase, MG132-induced, luminescence 8 h; hits give low values | activity change, negative = inhibition, % at 7.5 µM (by protocol) | actives 0.77% (n = 300,000);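 active means more than half of replicate wells show activity change below -50%, luminescence cut by over half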;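 further: luciferase reports HSF-1 transcriptional activity via heat shock element; 0% = median of DMSO wells and -100% = zero luminescence signal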
AHR act – AHR activators, primary screen, cell-based, luminescence, luciferase reporter, human; Aryl hydrocarbon receptor (Homo sapiens), P35869; AHR-responsive luciferase reporter cells; activation, % at 5 µM; actives 2.5% (n = 320,000); AID 2796, 2010; in the data active means activation above about 47%;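 further: 0% = vehicle wells and 100% = reference agonist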
Target sequence (P35869 whole entry, looked up): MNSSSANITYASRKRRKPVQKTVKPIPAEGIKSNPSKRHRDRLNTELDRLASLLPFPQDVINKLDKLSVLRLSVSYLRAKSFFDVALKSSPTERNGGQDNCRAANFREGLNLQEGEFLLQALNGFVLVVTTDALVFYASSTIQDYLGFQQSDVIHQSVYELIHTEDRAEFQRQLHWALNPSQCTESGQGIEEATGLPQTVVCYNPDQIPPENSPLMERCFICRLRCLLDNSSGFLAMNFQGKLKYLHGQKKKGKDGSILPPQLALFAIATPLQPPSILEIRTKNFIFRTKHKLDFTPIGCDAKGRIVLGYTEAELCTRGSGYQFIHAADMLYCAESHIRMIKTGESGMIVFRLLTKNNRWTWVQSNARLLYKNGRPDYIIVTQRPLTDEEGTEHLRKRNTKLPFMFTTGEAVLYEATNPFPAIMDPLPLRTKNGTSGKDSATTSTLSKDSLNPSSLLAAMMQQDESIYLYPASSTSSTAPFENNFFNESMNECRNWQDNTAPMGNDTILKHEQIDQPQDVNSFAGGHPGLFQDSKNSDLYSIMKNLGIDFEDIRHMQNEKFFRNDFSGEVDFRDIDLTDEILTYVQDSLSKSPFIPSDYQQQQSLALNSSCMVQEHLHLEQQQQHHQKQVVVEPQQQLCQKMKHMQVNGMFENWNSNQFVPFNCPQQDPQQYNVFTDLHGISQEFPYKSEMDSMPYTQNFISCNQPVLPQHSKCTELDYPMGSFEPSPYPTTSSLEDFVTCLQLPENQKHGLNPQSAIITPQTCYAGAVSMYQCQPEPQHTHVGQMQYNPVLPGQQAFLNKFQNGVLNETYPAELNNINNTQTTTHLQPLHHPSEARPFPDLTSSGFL
Hsp70 act – Hsp70 transcriptional activators, primary screen, cell-based, HeLa, Hsp70 promoter luciferase, luminescence, 10 µM; HeLa Hsp70 promoter luciferase reporter; scaled: vehicle 0, proteasome-inhibitor control 100%; activation, % at 10 µM; actives 0.04% (n = 200,000); AID 1203, 2008;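 active means activation above the mean across all tested compounds plus 3 SD, cutoff set per campaign, cut at about 5.5% in these data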;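 further: 100% = MG132 at 30 µM as the positive control and 0% = DMSO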
PERK inhibitor – block of dimerizer-induced PERK translation repression, primary screen, PERK inhibitor project, CHO PERK-DD cells, SEAP luminescence, HTS | Eukaryotic translation initiation factor 2-alpha kinase 3 (Homo sapiens), Q9NZJ5 | CHO PERK-DD fusion, SEAP luminescence translation reporter | inhibition, % at 5.6 µM | actives 0.17% (n = 220,000);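 active means inhibition above the mean inhibition of all tested compounds plus 3 SD, set separately per screening campaign, cut at about 2.9% in these data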;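 further: PERK kinase domain activated by AP20187 dimerizer at 100 nM; 0% = DMSO with dimerizer and 100% = rapamycin at 8.4 µM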
PolyA inh – polyadenylation inhibitors in yeast reporter cells, primary screen, luminescence, S. cerevisiae; S. cerevisiae SKY197-pL101 polyadenylation reporter, beta-gal luminescence; efflux-impaired pdr1/pdr3 knockout yeast; score 100 = 6 SD above DMSO; activity score, % at 12 µM; actives 0.02% (n = 300,000); AID 1875, 2009;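 active means lowest replicate activity score at least 50, where 100 means six control SD above control mean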;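 further: yeast exposed to compound for 9 h at 30 °C; higher score means more reporter readthrough which indicates perturbed polyadenylation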
STAT3 activator – IL-6 driven STAT3 reporter potentiators, primary screen, U3A cells, luciferase, luminescence, MLSCN library. IL-6 STAT3-luciferase reporter; 100% = signal with IL-6 EC80 alone. activation (% of control), % at 5.6 µM. actives 0.91% (n = 190,000);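 active means activation above the screen-wide mean of compound activation plus 3 SD, cut at about 130% in these data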;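 further: 0% = background luminescence of wells with medium and substrate only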
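Material: STAT1-lacking human U3A cells, STAT3 luciferase reporter | Benchmarks: IL-6-only wells as 100% reference | Probe or stimulus: IL-6 (33 ng/mL) | Timing: Compound 1 h, then IL-6 6 h at 37 °C | Detection: Luminescence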
AHR act confirm – AHR activators, confirmation, cell-based, luminescence, luciferase reporter, human. AID 2845, 2010. shares compounds with AHR act. human cells, AHR-responsive luciferase reporter. activation, % at 9 µM. actives 87% (n = 2,300); in the data active means activation above about 49%;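 further: HepG2 hepatoma cells carrying a DRE-driven firefly luciferase reporter; 0% = vehicle wells and 100% = reference agonist wells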
PXR counter – human PXR activators, counter-screen for AHR activator project, cell-based, luciferase luminescence; shares compounds with AHR act; cell-based PXR reporter; activation, % at 11.6 µM; actives 88% (n = 2,300); AID 434939, 2010; in the data active means activation above about 11%;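 further: human hepatoma DPX-2 cells expressing full-length human PXR; 0% = DMSO and 100% = reference agonist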
Starred values were filed as active, the others as inactive; . = not tested or not shown. Only some compounds are listed: those with a hit (about 3.6% of all), similar ones and a draw of the others.

SMILES	HSF1 inh	AHR act	Hsp70 act	PERK inhibitor	PolyA inh	STAT3 activator	AHR act confirm	PXR counter
C=CCN(CC=C)C(=O)c1ccc(OC2CCN(Cc3ccccn3)CC2)cc1	2	-1	0	0	-22	105	.	.
COc1c(/C=N/Nc2nc(N3CCCCC3)nc(N3CCCCC3)n2)cccc1[N+](=O)[O-]	-15	1	0	-1	-2	101	.	.
CN(C)c1ccc(NC(=O)Nc2cccc(Cl)c2)cc1	26	20	1	-1	8	97	.	.
CC(=O)Nc1sc(NC(=O)c2ccccc2)nc1-c1cccs1	2	18	0	0	16	97	.	.
c1ccc(-c2ccc3c(c2)c2c4n3CCN=C4CCC2)cc1	-1	93*	0	0	-26	104	84*	11*
Cc1cc(-c2ccc(N3CCOCC3)cc2)nc2ccccc12	26	.	0	0	-18	112	.	52*
Fc1ccc(N2CCN(c3nc(-c4ccco4)cc(C(F)(F)F)n3)CC2)cc1	3	115*	0	1	-2	102	105*	14*
Cc1ccccc1NS(=O)(=O)c1cc(C(=O)Nc2cccnc2)ccc1C	-12	83*	.	.	9	.	70*	104*
O=C(Cn1cnc2ccccc21)Nc1cccc(S(=O)(=O)N2CCCC2)c1	.	-4	.	.	.	.	.	.
Clc1ccc(Nc2nc3ccccc3n3nnnc23)cc1	-2	81*	0	0	-8	105	104*	50*
CN(Cc1ccccc1)C(=S)Nc1ccc2nc3n(c(=O)c2c1)CCCCC3	20	-1	0	0	5	93	.	.
O=C(CNC(=O)c1ccc(Cl)c([N+](=O)[O-])c1)OC1CCCCC1=O (stereo unspecified)	6	-1	.	.	-7	.	.	.
Cc1cccnc1NC(=O)c1ccc(OCc2c(C)noc2C)cc1	12	-4	.	.	6	.	.	.
COc1ccccc1N(CC(=O)Nc1ccc2c(c1)OCO2)S(=O)(=O)c1ccccc1	-2	98*	0	-1	-8	113	97*	187*
COc1cc(N/N=C/c2ccccc2O)ncn1	21	17	0	-1	-13	83	.	.
O=C(Nc1ccc(Br)cc1)N1CCc2ccccc2C1	33	98*	.	.	7	.	156*	55*
COc1ccc(Nc2ncnc3nc[nH]c23)cc1OC	-1	90*	0	1	6	96	75*	21*
C=CCSc1nnc2nc3[nH]c4c(C)cccc4c3nn12	-8	105*	0	0	-1	119	143*	38*
COc1cc(NC(=O)c2cc(S(=O)(=O)N3CCCCC3)c[nH]2)cc(OC)c1	-2	13	.	.	20	.	.	.
O=C(Nc1ccc2ccccc2c1)c1ccccc1F	29	13	.	.	-3	.	.	.
CC(C)(C)c1ccc2c(c1)C(=O)c1ccccc1C2=O	-3	46	0	1	-21	102	.	.
NC(=O)c1c(NC(=O)c2cccnc2Cl)sc2c1CCCC2	12	103*	0	0	-6	93	26	7
COc1ccc(/C=C/C(=O)NC(=S)NNC(=O)c2cccs2)cc1	7	94*	0	0	-40	107	36	5
c1ccc2c(c1)[nH]c1c(N3CCN(C4CCCCC4)CC3)ncnc12	26	80*	-1	-1	12	123	68*	14*
Cc1cc(/C=C2/NC(=O)NC2=O)c(C)n1-c1ccccn1	4	137*	0	2	26	95	88*	23*
SMILES	HSF1 inh	AHR act	Hsp70 act	PERK inhibitor	PolyA inh	STAT3 activator	AHR act confirm	PXR counter
COc1ccc(N2CCN(c3cc(C)c4ccccc4n3)CC2)cc1	4	33	0	0	-2	80	.	.
COc1ccccc1OCCNC(=O)Nc1cc(F)c(F)cc1Cl	15	10	.	1	-19	.	.	.
COc1cccc(/C=C/c2nc3c(cnn3-c3ccccc3)c(=O)[nH]2)c1	-17	32	0	1	-17	118	.	.
O=C(Nc1ccccc1Oc1ccccc1)c1ccccc1F	1	119*	0	0	-26	104	131*	20*
COc1ccc(/C=C/C(=O)c2cc3c(cc2N)OCO3)cc1	11	96*	0	1	-26	92	128*	26*
COc1ccc(Nc2nc3ccccc3n3nnnc23)cc1	0	99*	0	0	-17	98	103*	29*
C(=C\c1nc(N2CCCC2)c2ccccc2n1)/c1ccccc1	18	162*	0	0	-16	99	145*	45*
COCCNC(=O)c1cc2c(-c3ccccc3F)nn(C)c2s1	-2	98*	0	-1	16	91	122*	24*
Nc1c(C(=O)c2ccc(F)cc2)oc2ccccc12	1	92*	0	0	-28	126	156*	16*
CN(C)N1C(N)=C(C#N)C(c2ccc3c(c2)OCO3)C2=C1CC(C)(C)CC2=O (stereo unspecified)	-7	0	.	.	-23	.	.	.
Cc1cccc(NC(=S)N/N=C/c2cccc([N+](=O)[O-])c2)c1	16	134*	0	0	-23	85	145*	41*
O=C(O)CC(NC(=O)c1ccncc1)c1ccccc1 (stereo unspecified)	1	2	0	1	6	104	.	.
Cc1ccc(-n2c(C)cc(C(=O)COC(=O)c3ccc[nH]c3=O)c2C)cc1C	-14	-2	0	0	-58	106	.	.
COc1ccccc1C1CC(c2cccs2)=Nc2ccccc2S1 (stereo unspecified)	4	102*	0	0	-16	133*	93*	55*
CC(C)N(C(=O)CSc1ccc(S(=O)(=O)N2CCCCC2)cn1)C(C)C	.	0	.	.	.	.	.	.
O=C(Nc1cccc(C(=O)NC2CCCC2)c1)c1ccccc1	-3	11	.	.	-16	.	.	.
